Test results from ChEMBL document CHEMBL3826950, “Design and development of new class of Mycobacterium tuberculosisl-alanine dehydrogenase inhibitors” (Bioorg Med Chem, 2016).
Values after ≈ are worked out from the molar mass of the structure shown. Active and inactive are the calls of the source. No cut-off for these calls is given here.

What was measured:
[1] = Cytotoxicity against mouse RAW264.7 cells assessed as reduction in cell viability at 25 uM measured after 48 hrs by MTT assay; format: cell-based; conditions: read-out: INH
In short: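 RAW 264.7 cells were grown in RPMI with 10% FBS and penicillin/streptomycin, seeded at about 5000 cells/well on poly-L-lysine, and held 24 h at 37 °C in 5% CO2. Compound exposure lasted 48 h. MTT (0.5 mg/ml) was added for 3 h and formazan was read at 595 nm.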

[2] = tested on: Mycobacterium tuberculosis; assay: Antibacterial activity against actively replicative Mycobacterium tuberculosis H37Rv measured after 7 days by MABA assay; format: functional; conditions: 168 h
In short: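 Serial two-fold dilutions in 7H9-S were tested against replicating M. tuberculosis H37Rv (ATCC 27294) at 37 °C for 7 days. Alamar blue was then added and plates were incubated overnight. MIC was the lowest concentration that prevented the blue-to-pink colour change.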

[3] = Inhibition of Mycobacterium tuberculosis L-AlaDH assessed as NADH production by spectrophotometric method
In short: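 Oxidative deamination of L-alanine to pyruvate was followed by NADH absorbance at 340 nm at 37 °C. Background was read from reaction mix without enzyme. Compounds were tested across a 25 to 0.5 range to derive IC50.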

[4] = tested on: Mycobacterium tuberculosis; assay: Antibacterial activity against nutrient-starved dormant Mycobacterium tuberculosis H37Rv assessed in log reduction in bacterial count at 10 ug/ml measured after 7 days by MPN assay relative to control; format: functional
In short: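 H37Rv was grown in 7H9/OADC, washed, and starved in PBS in sealed bottles at 37 °C for 6 weeks. The starved culture was treated for 7 days at 37 °C, then diluted 10-fold to 10^-6 in 7H9/OADC and plated in triplicate. After 28 days at 37 °C, wells with growth were scored and MPN was calculated (n = 3).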

Work on `O=C(NN1C(C(=O)Nc2ccc(Cl)cc2)CC1C(=O)Nc1ccc(Cl)cc1)c1ccncc1` (centres undefined) yielded a cytotoxicity at 48 h, 25 µM [1] of 32.9%, an MIC [2] of 51.6 µM (≈ 25 µg/mL) and an IC50 [3] of 5.56 µM.

`O=C(NN1C(C(=O)NCCc2ccccc2)CC1C(=O)NCCc1ccccc1)c1ccncc1` (centres undefined) showed a cytotoxicity at 48 h, 25 µM [1] of 42.3%, an MIC [2] of 26.5 µM (≈ 12.5 µg/mL) and an IC50 [3] of 4.75 µM.

For `Cc1cccc(NC(=O)C2CC(C(=O)Nc3cccc(C)n3)N2NC(=O)c2ccncc2)n1` (centres undefined), the cytotoxicity at 48 h, 25 µM [1] was 3.89%, the MIC [2] was 3.51 µM (≈ 1.56 µg/mL) and the IC50 [3] was 14.6 µM.

Work on `O=C(NN1C(C(=O)NCc2ccccc2)CC1C(=O)NCc1ccccc1)c1ccncc1` (centres undefined) yielded a cytotoxicity at 48 h, 25 µM [1] of 49.3%, an MIC [2] of 28.2 µM (≈ 12.5 µg/mL) and an IC50 [3] of 10.2 µM.

`O=C(NN1C(C(=O)Nc2nc3ccccc3s2)CC1C(=O)Nc1nc2ccccc2s1)c1ccncc1` (centres undefined) gave a cytotoxicity at 48 h, 25 µM [1] of 34.7%, an MIC [2] of 11.8 µM (≈ 6.25 µg/mL) and an IC50 [3] of 3.83 µM. For the same compound, the “Log reduction in bacterial count” value [4] was 2.

Work on `Cc1cccc(C)c1NC(=O)C1CC(C(=O)Nc2c(C)cccc2C)N1NC(=O)c1ccncc1` (centres undefined) yielded a cytotoxicity at 48 h, 25 µM [1] of 26.6%, an MIC [2] of 3.31 µM (≈ 1.56 µg/mL) and an IC50 [3] of 9.69 µM.

With `O=C(NN1C(C(=O)Nc2ccc(Br)cc2)CC1C(=O)Nc1ccc(Br)cc1)c1ccncc1` (centres undefined) the cytotoxicity at 48 h, 25 µM [1] was 19.7%, the MIC [2] was 2.72 µM (≈ 1.56 µg/mL) and the IC50 [3] was greater than 25 µM. For the same compound, the Activity [4] was “inactive”.

In the case of `CC[C@@H](CO)NCCN[C@@H](CC)CO` [ETHAMBUTOL], the MIC [2] is reported as 7.64 µM (≈ 1.56 µg/mL).

`O=C(NN1C(C(=O)Nc2ccc(Cl)c(Cl)c2)CC1C(=O)Nc1ccc(Cl)c(Cl)c1)c1ccncc1` (centres undefined) gave a cytotoxicity at 48 h, 25 µM [1] of 49.5%, an MIC [2] of 1.41 µM (≈ 0.78 µg/mL) and an IC50 [3] of 13.7 µM.

Work on `O=C(NN1C(C(=O)Nc2nc3ccccc3s2)CC1C(=O)Nc1nc2ccccc2s1)c1ccccc1` (centres undefined) yielded a cytotoxicity at 48 h, 25 µM [1] of 12.3%, an MIC [2] of 5.93 µM (≈ 3.13 µg/mL) and an IC50 [3] greater than 25 µM. For the same compound, the Activity [4] was “inactive”.

With `O=C(NN1C(C(=O)Nc2ccccn2)CC1C(=O)Nc1ccccn1)c1ccncc1` (centres undefined) the cytotoxicity at 48 h, 25 µM [1] was 7.68%, the MIC [2] was 3.74 µM (≈ 1.56 µg/mL) and the IC50 [3] was 9.47 µM.

Work on `O=C(NN1C(C(=O)Nc2ccccc2)CC1C(=O)Nc1ccccc1)c1ccncc1` (centres undefined) yielded a cytotoxicity at 48 h, 25 µM [1] of 19.8%, an MIC [2] of 15.1 µM (≈ 6.26 µg/mL) and an IC50 [3] of 9.22 µM. For the same compound, the “Log reduction in bacterial count” value [4] was 1.6.

In the case of `COc1c(N2C[C@@H]3CCCN[C@@H]3C2)c(F)cc2c(=O)c(C(=O)O)cn(C3CC3)c12` [MOXIFLOXACIN], the MIC [2] is reported as 1.24 µM (≈ 0.498 µg/mL) and the “Log reduction in bacterial count” value [4] is reported as 2.8.

For `NNC(=O)c1ccncc1` [ISONIAZID], the MIC [2] was 0.72 µM (≈ 0.0987 µg/mL) and the “Log reduction in bacterial count” value [4] was 1.5.

Work on `COc1ccc(Nc2nc(Nc3ccc4c(=O)[nH][nH]c(=O)c4c3)c3cccnc3n2)cc1` yielded an IC50 [3] of 23.3 µM.

With `COc1ccc(C(=O)Nc2ccccc2)cc1Nc1nc(Nc2ccccn2)nc2ncccc12` the IC50 [3] was 22.1 µM.

For `Cc1cccc(/C=N/NC2=Nc3[nH]c4ccc(C)cc4c3NN2)c1`, the IC50 [3] was 18.2 µM.

`Cc1ccc2[nH]c(/C(C#N)=C/c3ccc(-c4cc(C(=O)O)cc(C(=O)O)c4)o3)nc2c1` showed an IC50 [3] of 15.6 µM.

For `COc1ccc(NC(=O)C2CC(C(=O)Nc3ccc(OC)cc3OC)N2NC(=O)c2ccncc2)c(OC)c1` (centres undefined), the cytotoxicity at 48 h, 25 µM [1] was 48.9%, the MIC [2] was 46.7 µM (≈ 25 µg/mL) and the IC50 [3] was 11.7 µM.

For `Cc1ccc(NC(=O)C2CC(C(=O)Nc3ccc(C)cc3C)N2NC(=O)c2ccncc2)c(C)c1` (centres undefined), the cytotoxicity at 48 h, 25 µM [1] was 19.3%, the MIC [2] was 13.3 µM (≈ 6.26 µg/mL) and the IC50 [3] was 4.38 µM.

With `CO[C@H]1/C=C/O[C@@]2(C)Oc3c(C)c(O)c4c(O)c(c(/C=N/N5CCN(C)CC5)c(O)c4c3C2=O)NC(=O)/C(C)=C\C=C\[C@H](C)[C@H](O)[C@@H](C)[C@@H](O)[C@@H](C)[C@H](OC(C)=O)[C@@H]1C` [RIFAMPIN] the MIC [2] was 0.15 µM (≈ 0.123 µg/mL) and the “Log reduction in bacterial count” value [4] was 2.2.
